System: MS2 coat protein
Test: apparent Kd, MS2 coat protein; higher = weaker binding; RNA-MaP array; FMN 200 µM where present
Procedure, shortened: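 Designs were transcribed by stalled E. coli RNA polymerase on Illumina sequencing-chip clusters. They were titrated with SNAP-549-labelled MS2 coat protein from 0.7 or 1.5 nM, doubling to 3 µM, in 100 mM Tris-HCl pH 7.5, 80 mM KCl, 4 mM MgCl2, BSA, DTT, yeast tRNA and Tween-20, without and then with constant ligand. The apparent Kd is the median of filtered per-cluster fits after normalisation of green signal to red-channel RNA signal and control-cluster median Fmax.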

[1] = designed as: OFF switch for flavin mononucleotide, no ligand
[2] = ligand present: flavin mononucleotide, designed as: OFF switch for flavin mononucleotide
[3] = designed as: ON switch for flavin mononucleotide, no ligand
[4] = ligand present: flavin mononucleotide, designed as: ON switch for flavin mononucleotide

Row | Sequence | apparent Kd [1] | apparent Kd [2] | apparent Kd [3] | apparent Kd [4]
1 | GGCGUGUUAGGAUAUCGCGGCGGCGGCGUUUGUUGUUGUUGUGAGAAGGAACAUGAGGAUCACCCAUGUAUGCC | 34.8 nM | 55 nM | – | –
2 | GGCGUUCGCACAGGAUAUGCAUUAGACAUGAGGAUCACCCAUGUAGGCUAAGCAGAAGGGUGGGUGUGUCUAAGGAAAUUCUUC | – | – | 172 nM | 42.4 nM
3 | GGCGUUGAAGGAUAUUGAUAUCCGGACAUGAGGAUCACCCAUGUGAGACAUACUUAUAUGCGAGAAGGUCAGGCCC | 160 nM | 139 nM | – | –
4 | GGCUAGUGAGGAUAUACGUGCAGUCCUCAGUCGCCAGUCGGACAUGAGGAUCACCCAUGUAGAAGGUAUCGGCA | 35.8 nM | 38.9 nM | – | –
5 | GGCUGGCAGCUAGGAUAUGGGCGGUCACAUGAGGAUCACCCAUGUCAACAUCAAAACCAGAUUAACCAGAAGGAGCUGCGGAUU | – | – | 32.7 nM | 502 nM
6 | GGCUGUCGGUCGGGUCAUCCACAUGAGGAUCACCCAUGUAGGAGAAGGGUCCGCCAGGCUUGUGGAUAGGAUAUCCUAGAAUGA | 5.45 nM | 5.52 nM | – | –
7 | GGGACCGUACUCCUGUUGUACUCUGAGGAUAUCCGUUACGGACAUGAGGAUCACCCAUGUACGGCGGAGAAGGCAGAUCUCAUA | – | – | 6.44 nM | 5.26 nM
8 | GGGAGACAUGAGGAUCACCCAUGUGAAAACGUGGCAGGAUAUGGAUGGAAACCAUACUGUCCAGAAGGGCCUUGUC | – | – | 47.4 nM | 37.8 nM
9 | GGGCCCGGAGGAUAUACAUGAGGAUCACCCAUGUAUUUGGGCCCUAUUGGGCCCGGGUGUAGAAGGCCGGGUUU | 15.7 nM | 21.4 nM | – | –
10 | GGGCCCGGUGUGAGGAUAUGCCCGGGUAAAUUUGGGCAGAAGGCACAUGAGGAUCACCCAUGUAAGCCGGGCCC | 13.9 nM | 13.8 nM | – | –
11 | GGGCCGAAAGGCCCGCGGGCCCGGGAGGAUAUACAUGAGGAUCACCCAUGUCCGGCGAAAGCCGGGUAGAAGGCCCGGGCCCGC | 5.38 nM | 7.03 nM | – | –
12 | GGGCCGCUACGCCGGCUCCACGCACAGGAUAUGCAGUUACAUGAGGAUCACCCAUGUGGCCAUGUGCAGAAGGGUGGUUCGCGA | – | – | 85.3 nM | 28.6 nM
13 | GGGCUCGGUGUGAGGAUAUCGGGCUCUAAAGGGCUCGAGAAGGCACAUGAGGAUCACCCAUGUAAGUCGGGCUC | 14.8 nM | 15 nM | – | –
14 | GGGCUGUCAGGAUAUCUCGGGCUCGGGUAAACUCGGGCUCGGGAGAAGGGACAUGAGGAUCACCCAUGUGGCUC | 42.1 nM | 51.5 nM | – | –
15 | GGGCUGUCAGGAUAUUGAUCGUGAUCGGAAAUGAUCGUGAUCGAGAAGGGACAUGAGGAUCACCCAUGUGGCCC | 30.8 nM | 33 nM | – | –
16 | GGGUACAUCGGAGGAUAUCAUGUAAAUACAUGAGGAUCACCCAUGUCGAUGGAGACAUCGGAGAUUGAGAAGGCAGAUGUACCG | – | – | 333 nM | 18.1 nM
17 | GGGUACAUCGGAGGAUAUCAUGUAAAUACAUGAGGAUCACCCAUGUCGAUGGAGACAUCGGAGAUUGAGAAGGCCGAAGUACCG | – | – | 214 nM | 8.99 nM
18 | GGGUACAUCGGAGGAUAUCAUGUAAAUACAUGAGGAUCACCCAUGUCGAUGGAGACAUCGGAGAUUGAGAAGGCCGAUGUUCCG | – | – | 202 nM | 9.84 nM
19 | GGGUACAUCGGAGGAUAUCAUGUAAAUACAUGAGGAUCACCCAUGUCGAUGGAGACAUCGGAGAUUGAGAAGGCCGAUUUACCG | – | – | 184 nM | 8.4 nM
20 | GGGUACAUCGGAGGAUAUCAUGUAAAUACAUGAGGAUCACCCAUGUCGAUGGAGACAUCGGAGAUUGAGAAGGCCGCUGUACCG | – | – | 176 nM | 9.92 nM
21 | GGGUACAUCGGAGGAUAUCAUGUAAAUACAUGAGGAUCACCCAUGUCGAUGGAGACAUCGGAGAUUGAGAAGGCCGUUGUACCG | – | – | 168 nM | 9.18 nM
22 | GGGUACAUCGGAGGAUAUCAUGUAAAUACAUGAGGAUCACCCAUGUCGAUGGAGACAUCGUAGAUUGAGAAGGCCGAUGUACCG | – | – | 9.85 nM | 5.37 nM
23 | GGGUACAUCGGAGGAUAUCAUGUAAAUACAUGAGGAUCACCCAUGUCGAUGGAGACUUCGGAGAUUGAGAAGGCCGAUGUACCG | – | – | 434 nM | 27.8 nM

From the EternaBench riboswitch data
